Measurements from publication PMC11909274 (Nature Communications, 2025).

What was measured:
[1] = tested on: CHP-212-R(mix) and resistant monoclonal sublines R1-R6 (heterozygous USP7 V517F); assay: Cell viability assay; settings: for sensitivity of the resistant cells to other agents: SRB, 3 days exposure (Fig. 1d)
[2] = tested on: CHP-212.V517F.KI#1 and CHP-212.V517F.KI#2 cells; assay: Cell viability assay; assay type: cell-based, human; settings: CHP-212 V517F knock-in vs WT
[3] = tested on: LNCaP V517F.KI#1 and V517F.KI#2 cells; assay: Cell viability assay; assay type: cell-based, human; settings: LNCaP.V517F.KI vs WT
USP7_V517F^CD = USP7_V517F^CD (Homo sapiens, UniProt Q93009, V517F); assay: Ub-AMC in vitro enzyme assay; assay type: biochemical; settings: 50 nM USP7_V517F^CD, up to 0.5 μM USP7-797 or 1 μM FT671
Sequence of USP7_V517F^CD (Q93009 208-560 V517F): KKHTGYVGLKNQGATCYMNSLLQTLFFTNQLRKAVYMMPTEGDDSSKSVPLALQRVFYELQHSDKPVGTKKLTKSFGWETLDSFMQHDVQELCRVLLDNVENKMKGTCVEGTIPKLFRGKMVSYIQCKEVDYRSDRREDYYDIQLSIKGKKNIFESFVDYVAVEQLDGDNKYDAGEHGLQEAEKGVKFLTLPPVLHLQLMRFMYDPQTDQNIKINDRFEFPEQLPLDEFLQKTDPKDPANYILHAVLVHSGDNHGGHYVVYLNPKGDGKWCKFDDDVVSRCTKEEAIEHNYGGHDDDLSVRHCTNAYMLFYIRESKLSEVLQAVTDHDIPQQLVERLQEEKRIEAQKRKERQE

V517F^CD = V517F^CD (Homo sapiens, UniProt Q93009, V517F); assay: Isothermal titration calorimetry; assay type: binding; settings: ITC, compared to the control groups (WT)
Sequence of V517F^CD (Q93009 208-560 V517F): as above

V517G^CD = V517G^CD (Homo sapiens, UniProt Q93009, V517G); assay: Isothermal titration calorimetry; assay type: binding; settings: ITC, USP7_V517G^CD
Sequence of V517G^CD (Q93009 208-560 V517G): as the sequence (Q93009 208-560 V517F) above, with F310G counted along it
Method in brief: (§1)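 His-tagged USP7 catalytic-domain mutants were expressed from pET28 in E. coli BL21(DE3), induced with 0.5 mM IPTG overnight at 17 °C, then purified by Ni–NTA and desalting. Protein was titrated with test compound on a MicroCal PEAQ-ITC at 25 °C, using an initial 0.5 μL injection then 20 injections of 2 μL. Kd came from a single-site binding model fit.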

V517A^CD = V517A^CD (Homo sapiens, UniProt Q93009, V517A); assay: Isothermal titration calorimetry; assay type: binding; settings: ITC
Sequence of V517A^CD (Q93009 208-560 V517A): as the sequence (Q93009 208-560 V517F) above, with F310A counted along it
Method in brief: as §1

V517I^CD = V517I^CD (Homo sapiens, UniProt Q93009, V517I); assay: Isothermal titration calorimetry; assay type: binding; settings: ITC
Sequence of V517I^CD (Q93009 208-560 V517I): as the sequence (Q93009 208-560 V517F) above, with F310I counted along it
Method in brief: as §1

V517Y^CD = V517Y^CD (Homo sapiens, UniProt Q93009, V517Y); assay: Isothermal titration calorimetry; assay type: binding; settings: ITC, USP7_V517Y^CD
Sequence of V517Y^CD (Q93009 208-560 V517Y): as the sequence (Q93009 208-560 V517F) above, with F310Y counted along it
Method in brief: as §1

CHP-212 R(mix) cells = assay: Cell cycle distribution by flow cytometry; assay type: cell-based, human; settings: 24 h treatment
[4] = tested on: c-caspase-3, c-caspase-7, c-PARP, p53, p21, Rad18, DNMT1, UHRF1 in CHP-212 resistant variants; assay type: cell-based, human; settings: resistant variants relative to the parent cells, 48 h, Western blotting
Method in brief: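 CHP-212 parental and resistant cells were treated with test compound, 48 h for caspase-3/-7, cleaved caspases and PARP1, or 24 h for p53, p21, Rad18, DNMT1 and UHRF1. Lysis was in SDS buffer (50 mM Tris-HCl pH 6.8, 2% SDS, 100 mM DTT) with 15 min boiling, followed by SDS-PAGE on 7.5–12.5% gels. Primary antibodies were used at 1:1000 with HRP secondaries. Blots were repeated three times.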

Capan-1.V517F.OE cells = settings: Capan-1.V517F.OE vs WT.OE
[5] = tested on: USP4, USP8, USP9X, USP12, USP15, and USP34; settings: cited from earlier work

## CC[C@]1(O)C[C@H]2CN(CCc3c([nH]c4ccccc34)[C@@](C(=O)OC)(c3cc4c(cc3OC)N(C=O)[C@H]3[C@@](O)(C(=O)OC)[C@H](OC(C)=O)[C@]5(CC)C=CCN6CC[C@]43[C@@H]65)C2)C1 [VCR]
[1]
  sensitivity of the resistant cells to other agents: maintained sensitivity

## O=C(C[C@@H](C(F)F)n1ccc(F)n1)N1CCC(O)(Cn2cnc3c(cnn3-c3ccc(F)cc3)c2=O)CC1 [FT671]
[2]
  sensitivity reduction: 88–106 fold
[3]
  sensitivity reduction: 121- to 146 fold
USP7_V517F^CD
  inhibition of V517F enzyme activity: failed to inhibit
V517F^CD
  fold decreased binding affinity of USP7_V517F: 67 fold
V517G^CD
  affinity compared to wild-type USP7: remain essentially unchanged
V517A^CD
  affinity compared to wild-type USP7: remain essentially unchanged
V517I^CD
  affinity compared to wild-type USP7: remain essentially unchanged
V517Y^CD
  affinity compared to wild-type USP7: decreases significantly
CHP-212 R(mix) cells
  cell-cycle distribution of resistant variants: not profoundly altered
[4]
  activation of apoptosis-related proteins (c-caspase-3, c-caspase-7, c-PARP): reduced activation
Capan-1.V517F.OE cells
  fold higher IC50: 48 fold
[5]
  response of other USP family members to FT671: resistant
[1]; resistant sublines vs parental CHP-212 cells
  fold reduction in sensitivity / higher IC50 than parental cells: 83–213 fold

## NS(=O)(=O)OC[C@@H]1C[C@@H](n2ccc3c(N[C@H]4CCc5ccccc54)ncnc32)C[C@@H]1O [MLN4924]
[1]
  sensitivity of the resistant cells to other agents: maintained sensitivity

## CC(=O)O[C@H]1C(=O)[C@@]2(C)[C@H]([C@H](OC(=O)c3ccccc3)[C@]3(O)C[C@H](OC(=O)[C@H](O)[C@@H](NC(=O)c4ccccc4)c4ccccc4)C(C)=C1C3(C)C)[C@]1(OC(C)=O)CO[C@@H]1C[C@@H]2O [Taxol]
[1]
  sensitivity of the resistant cells to other agents: maintained sensitivity

## COc1ncnc(C2CC2)c1-c1ncc2cnn(Cc3ccc(-c4nc(C(F)(F)F)cn4C(C)C)cc3)c2n1 [KSQ4279]
[1]
  sensitivity of the resistant cells to other agents: maintained sensitivity

## CC(C)C[C@H](NC(=O)[C@H](Cc1ccccc1)NC(=O)c1cnccn1)B(O)O [bortezomib]
[1]
  sensitivity of the resistant cells to other agents: maintained sensitivity

## COc1cccc2c1C(=O)c1c(O)c3c(c(O)c1C2=O)C[C@@](O)(C(=O)CO)C[C@@H]3O[C@H]1C[C@H](N)[C@H](O)[C@H](C)O1 [Adriamycin]
[1]
  sensitivity of the resistant cells to other agents: maintained sensitivity
